Measurements taken from ChEMBL document CHEMBL3739303, “Targeting the Src Homology 2 (SH2) Domain of Signal Transducer and Activator of Transcription 6 (STAT6) with Cell-Permeable, Phosphatase-Stable Phosphopeptide Mimics Potently Inhibits Tyr641 Phosphorylation and Transcriptional Activity” (J Med Chem, 2015).
Activity calls are given as the source filed them. The calls are words filed in the database; no cut-off is given here. Peptide text beside a SMILES is read from it.

What was measured:
[1] = target: Signal transducer and activator of transcription 3 (Mus musculus) (UniProt P42227); assay: Inhibition of IL6-induced STAT3 phosphorylation at S727 in CD4+ T lymphocytes isolated from C57BL/6J mouse preincubated for 2 hrs followed by activation with plate-bound anti-CD3/anti-CD28 for 15 mins by Western blot analysis
Chain of Signal transducer and activator of transcription 3 (Mus musculus) (P42227 whole entry): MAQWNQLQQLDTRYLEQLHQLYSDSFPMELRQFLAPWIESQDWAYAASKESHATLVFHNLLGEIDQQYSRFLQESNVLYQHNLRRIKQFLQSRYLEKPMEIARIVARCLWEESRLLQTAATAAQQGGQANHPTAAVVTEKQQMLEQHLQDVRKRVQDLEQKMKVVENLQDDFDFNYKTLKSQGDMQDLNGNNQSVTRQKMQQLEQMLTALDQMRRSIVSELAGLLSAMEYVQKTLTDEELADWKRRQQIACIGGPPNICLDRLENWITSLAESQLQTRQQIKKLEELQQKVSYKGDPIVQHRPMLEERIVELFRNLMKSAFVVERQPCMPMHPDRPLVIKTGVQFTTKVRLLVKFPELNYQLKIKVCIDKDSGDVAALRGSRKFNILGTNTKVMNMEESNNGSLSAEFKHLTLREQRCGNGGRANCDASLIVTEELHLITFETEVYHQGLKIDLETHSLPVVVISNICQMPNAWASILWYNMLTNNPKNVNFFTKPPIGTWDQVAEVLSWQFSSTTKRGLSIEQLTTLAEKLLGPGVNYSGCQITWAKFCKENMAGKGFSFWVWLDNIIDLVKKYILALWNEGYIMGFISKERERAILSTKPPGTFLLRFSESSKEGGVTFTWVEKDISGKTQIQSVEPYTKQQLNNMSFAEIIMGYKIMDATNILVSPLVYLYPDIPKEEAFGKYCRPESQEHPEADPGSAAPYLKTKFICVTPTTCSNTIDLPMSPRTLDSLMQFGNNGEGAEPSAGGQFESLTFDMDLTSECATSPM

[2] = target: T1, Signal transducer and activator of transcription 1 (Mus musculus) (UniProt P42225); assay: Inhibition of IL6-induced STAT1 phosphorylation at Y701 in CD4+ T lymphocytes isolated from C57BL/6J mouse preincubated for 2 hrs followed by activation with plate-bound anti-CD3/anti-CD28 and IL6 for 15 mins by Western blot analysis; type: cell-based
T1 sequence (whole entry): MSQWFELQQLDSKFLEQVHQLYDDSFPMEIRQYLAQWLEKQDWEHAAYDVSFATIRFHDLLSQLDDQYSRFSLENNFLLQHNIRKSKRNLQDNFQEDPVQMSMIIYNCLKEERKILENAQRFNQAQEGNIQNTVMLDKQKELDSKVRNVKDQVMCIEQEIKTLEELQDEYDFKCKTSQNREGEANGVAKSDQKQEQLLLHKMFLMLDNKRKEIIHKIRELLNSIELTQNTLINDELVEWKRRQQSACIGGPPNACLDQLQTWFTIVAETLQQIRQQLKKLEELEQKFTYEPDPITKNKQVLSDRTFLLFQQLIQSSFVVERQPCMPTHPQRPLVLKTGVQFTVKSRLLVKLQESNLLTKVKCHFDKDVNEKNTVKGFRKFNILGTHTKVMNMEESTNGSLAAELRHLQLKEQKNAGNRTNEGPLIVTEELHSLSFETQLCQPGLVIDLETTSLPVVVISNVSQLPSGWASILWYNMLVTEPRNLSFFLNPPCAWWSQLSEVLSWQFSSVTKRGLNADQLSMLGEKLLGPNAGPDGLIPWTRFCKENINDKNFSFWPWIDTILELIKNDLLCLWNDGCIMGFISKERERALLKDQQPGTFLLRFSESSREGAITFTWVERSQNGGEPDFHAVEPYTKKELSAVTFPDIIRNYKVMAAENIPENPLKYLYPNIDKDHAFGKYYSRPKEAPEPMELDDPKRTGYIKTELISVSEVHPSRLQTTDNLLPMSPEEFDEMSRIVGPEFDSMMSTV
In short: (§1)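 CD4+ T cells from C57BL/6J mice, sorted by AutoMACS; activated 15 min with plate-bound anti-CD3 and/or anti-CD28 with IL-2, IL-6 or IL-4; lysed with protease inhibitors plus 10 mM NaF and 1 mM Na3VO4; Bradford-normalised immunoblots for pSTAT1 (Tyr701), pSTAT5 (Tyr694), pSTAT6 (Tyr641) and total STATs.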

[3] = target: T2, Signal transducer and activator of transcription 6 (Homo sapiens) (UniProt P42226); assay: Inhibition of IL-13-stimulated STAT6 SH2 domain phosphorylation in human Beas-2B cells assessed as inhibition of CCL26 mRNA expression at 100 nM preincubated for 2 hrs followed by stimulation with IL-13 for 24 hrs by RT-PCR analysis relative to control
T2 sequence (whole entry): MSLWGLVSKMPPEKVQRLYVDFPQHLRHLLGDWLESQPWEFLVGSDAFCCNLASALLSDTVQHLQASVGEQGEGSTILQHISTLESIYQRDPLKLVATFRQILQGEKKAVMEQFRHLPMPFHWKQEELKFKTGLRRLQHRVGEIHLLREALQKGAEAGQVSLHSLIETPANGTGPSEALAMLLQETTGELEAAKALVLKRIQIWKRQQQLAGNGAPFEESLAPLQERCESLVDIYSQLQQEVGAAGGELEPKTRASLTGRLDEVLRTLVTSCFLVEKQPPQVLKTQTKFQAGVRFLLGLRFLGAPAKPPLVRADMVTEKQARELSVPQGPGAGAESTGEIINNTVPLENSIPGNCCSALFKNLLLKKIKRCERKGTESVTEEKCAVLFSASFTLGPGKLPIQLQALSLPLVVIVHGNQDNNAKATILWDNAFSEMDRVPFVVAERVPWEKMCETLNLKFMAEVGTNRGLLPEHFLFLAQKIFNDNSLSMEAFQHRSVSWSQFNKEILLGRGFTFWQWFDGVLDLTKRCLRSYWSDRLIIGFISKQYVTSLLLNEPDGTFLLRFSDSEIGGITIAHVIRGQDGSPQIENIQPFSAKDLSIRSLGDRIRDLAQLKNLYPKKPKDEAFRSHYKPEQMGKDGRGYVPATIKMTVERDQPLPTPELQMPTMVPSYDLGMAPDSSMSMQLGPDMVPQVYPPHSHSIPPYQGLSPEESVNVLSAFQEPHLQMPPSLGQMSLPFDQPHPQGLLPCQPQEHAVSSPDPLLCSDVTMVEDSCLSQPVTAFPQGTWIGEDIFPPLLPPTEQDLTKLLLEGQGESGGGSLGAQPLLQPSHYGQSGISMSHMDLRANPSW

[4] = target: T3, Signal transducer and transcription activator 6 (Mus musculus) (UniProt P52633); assay: Inhibition of IL4-induced STAT6 phosphorylation at Y641 in CD4+ T lymphocytes isolated from C57BL/6J mouse preincubated for 2 hrs followed by activation with plate-bound anti-CD3/anti-CD28 and IL4 for 15 mins by Western blot analysis; type: cell-based
T3 sequence (whole entry): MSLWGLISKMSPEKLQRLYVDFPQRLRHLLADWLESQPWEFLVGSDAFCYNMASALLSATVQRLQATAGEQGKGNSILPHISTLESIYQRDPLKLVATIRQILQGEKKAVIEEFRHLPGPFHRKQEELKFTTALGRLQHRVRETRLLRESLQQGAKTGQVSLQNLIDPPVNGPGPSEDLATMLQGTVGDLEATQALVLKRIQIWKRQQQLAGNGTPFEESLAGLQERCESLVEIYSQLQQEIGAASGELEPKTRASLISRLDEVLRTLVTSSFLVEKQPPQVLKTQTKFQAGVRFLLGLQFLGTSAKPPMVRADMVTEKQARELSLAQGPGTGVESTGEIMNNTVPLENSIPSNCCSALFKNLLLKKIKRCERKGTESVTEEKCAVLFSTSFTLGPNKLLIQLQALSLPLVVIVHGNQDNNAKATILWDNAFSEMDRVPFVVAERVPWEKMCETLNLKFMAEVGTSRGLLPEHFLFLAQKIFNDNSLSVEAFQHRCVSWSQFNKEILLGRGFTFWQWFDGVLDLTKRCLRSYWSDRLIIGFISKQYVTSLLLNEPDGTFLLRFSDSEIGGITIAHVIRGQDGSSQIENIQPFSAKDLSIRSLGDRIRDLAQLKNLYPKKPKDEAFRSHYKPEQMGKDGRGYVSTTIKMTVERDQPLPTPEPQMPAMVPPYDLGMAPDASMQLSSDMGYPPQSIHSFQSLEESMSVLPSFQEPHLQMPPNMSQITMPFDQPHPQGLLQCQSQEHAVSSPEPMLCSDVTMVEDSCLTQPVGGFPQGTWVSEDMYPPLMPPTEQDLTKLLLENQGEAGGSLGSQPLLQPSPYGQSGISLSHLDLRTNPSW
In short: as §1

[5] = target: T2, Signal transducer and activator of transcription 6 (Homo sapiens); assay: Inhibition of IL-13-stimulated STAT6 SH2 domain phosphorylation in human Beas-2B cells assessed as inhibition of CCL26 mRNA expression preincubated for 2 hrs followed by stimulation with IL-13 for 24 hrs by RT-PCR analysis
[6] = target: T4, Signal transducer and activator of transcription 6 (Homo sapiens, UniProt P42226); assay: Inhibition of STAT6 (unknown origin) expressed in Escherichia coli using FAM-Ala-pTyr-Lys-ProPhe-Gln-Asp-Leu-Ile-NH2 as substrate by fluorescence polarization assay
T4 sequence (P42226 whole entry): T2 sequence (whole entry)
In short: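 His6-tagged STAT6 construct (coiled-coil, DNA-binding, linker and SH2 domains), purified by nickel IMAC; competitive FP binding. STAT6 at 480 nM mixed with 20 nM FAM-labelled phosphopeptide probe, then equal volume of serially diluted peptides (from 200 μM) added. Buffer: 50 mM NaCl, 10 mM Hepes, 1 mM Na4EDTA, 2 mM DTT, 1% NP-40. mP plotted against log concentration; IC50 by nonlinear regression; triplicate, three probe preparations; mean ± SD.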

[7] = target: T2, Signal transducer and activator of transcription 6 (Homo sapiens); assay: Inhibition of IL4-stimulated STAT6 phosphorylation at tyrosine 641 in human Beas-2B cells at 0.025 to 5 uM incubated for 2 hrs followed by stimulation with IL4 for 1 hr by Western blot assay; type: cell-based
In short: (§2)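 Beas-2B seeded at 3.0 × 10^5 cells/well the day before; prodrugs from DMSO stocks added to final concentrations for 2 h, then IL-4 (2 ng/mL) for 1 h. PBS-washed cells lysed with PMSF, protein by modified Lowry; blots blocked in 3% BSA/TBST, probed for pSTAT6 (Tyr641), stripped and reprobed for total STAT6; ECL on X-ray film.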

[8] = organism: Mus musculus; assay: Inhibition of IL2-induced STAT5 phosphorylation at Y694 in CD4+ T lymphocytes isolated from C57BL/6J mouse at 0.5 to 5 uM preincubated for 2 hrs followed by activation with plate-bound anti-CD3/anti-CD28 and IL2 for 15 mins by Western blot analysis; type: cell-based
In short: as §1

[9] = Cytotoxicity against human BEAS2B cells assessed as cell viability after 72 hrs by MTS assay; type: cell-based; conditions: beas-2b
In short: (§3)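 Beas-2B seeded at 2000 cells/well; 10 mM DMSO stocks serially diluted in DMSO and equal amounts added to cultures; 72 h at 37 °C; medium replaced by 1:5 MTS/PBS, 1 h further incubation; viable cells read as optical density at 490 nm.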

[10] = Cytotoxicity against human BEAS2B cells assessed as cell viability at <=1 uM after 72 hrs by MTS assay; type: cell-based; conditions: beas-2b
In short: as §3

[11] = target: T2, Signal transducer and activator of transcription 6 (Homo sapiens); assay: Inhibition of IL4-induced STAT6 phosphorylation in human MDA-MB-468 cells at 0.1 to 5 uM incubated for 2 hrs followed by stimulation with IL4 for 1 hr by Western blot assay; type: cell-based
In short: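 MDA-MB-468 breast cancer cells serum-starved, treated with prodrugs, then IL-4 stimulated; pSTAT6 read by Western blot.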

[12] = target: T2, Signal transducer and activator of transcription 6 (Homo sapiens); assay: Inhibition of IL4-induced STAT6 phosphorylation at tyrosine 641 in human Beas-2B cells at 100 to 500 nM incubated for 2 hrs followed by stimulation with IL4 for 1 hr by Western blot assay; type: cell-based
In short: as §2

[13] = target: RAC-alpha serine/threonine-protein kinase (Homo sapiens) (UniProt P31749); assay: Inhibition of EGF-induced AKT phosphorylation at S473 in human MDA-MB-468 cells at 5 uM incubated for 2 hrs followed by stimulation with EGF for 1 hr by Western blot assay; type: cell-based
Chain of RAC-alpha serine/threonine-protein kinase (Homo sapiens) (P31749 whole entry): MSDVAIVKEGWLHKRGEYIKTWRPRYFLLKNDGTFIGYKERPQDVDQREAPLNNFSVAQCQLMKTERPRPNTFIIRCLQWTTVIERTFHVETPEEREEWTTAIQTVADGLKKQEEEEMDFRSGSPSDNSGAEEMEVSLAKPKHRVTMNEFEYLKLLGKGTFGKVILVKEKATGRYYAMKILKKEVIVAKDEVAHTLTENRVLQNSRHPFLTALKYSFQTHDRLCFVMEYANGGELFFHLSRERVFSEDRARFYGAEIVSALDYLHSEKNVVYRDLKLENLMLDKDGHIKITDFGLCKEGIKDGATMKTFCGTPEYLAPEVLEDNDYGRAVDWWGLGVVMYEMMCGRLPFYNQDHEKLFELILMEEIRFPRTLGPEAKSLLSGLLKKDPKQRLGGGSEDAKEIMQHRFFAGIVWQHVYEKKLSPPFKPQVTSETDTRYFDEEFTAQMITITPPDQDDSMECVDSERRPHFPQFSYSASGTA

[14] = target: T2, Signal transducer and activator of transcription 6 (Homo sapiens); assay: Inhibition of IL4-induced STAT6 phosphorylation at tyrosine 641 in human Beas-2B cells at 50 to 100 nM incubated for 2 hrs followed by stimulation with IL4 for 1 hr by Western blot assay; type: cell-based
In short: as §2

Structure (SMILES)	inhibition [1]	inhibition [2]	inhibition [4]	IC50 [6] [µM]	inhibition [8]	also measured
CC[C@H](C)[C@H](NC(=O)[C@H](CC(C)C)NC(=O)[C@H](CC(=O)O)NC(=O)[C@H](CCC(N)=O)NC(=O)[C@H](Cc1ccccc1)NC(=O)[C@@H]1CCCN1C(=O)[C@H](CCCCN)NC(=O)[C@H](Cc1ccc(OP(=O)(O)O)cc1)NC(C)=O)C(N)=O (HELM PEPTIDE1{[ac].[O=C([C@H](Cc1ccc(OP(=O)(O)O)cc1)N[*:1])[*:2]].K.P.F.Q.D.L.I.[am]}$$$$V2.0)				1.8		
CN(C(=O)[C@@H]1CCCN1C(=O)[C@@H](NC(=O)/C=C/c1ccc(OP(=O)(O)O)cc1)C(C)(C)C)c1ccccc1				0.87		
NCCCC[C@H](NC(=O)/C=C/c1ccc(OP(=O)(O)O)cc1)C(=O)N1CCC[C@H]1C(=O)N[C@@H](Cc1ccccc1)C(N)=O				8.6		
C/C(=C\C(=O)N[C@H](C(=O)N1CCCC1CN(C)c1ccccc1)C(C)(C)C)c1ccc(OP(=O)(O)O)cc1 (stereo partly specified)				0.41		

Second part, led by results:

inhibition [1]	inhibition [2]	inhibition [4]	Structure (SMILES)	IC50 [6] [µM]	inhibition [8]	also measured
inactive	inactive	inactive	CC(C)(C)C(=O)OCOP(=O)(OCOC(=O)C(C)(C)C)C(F)(F)c1ccc(/C=C/C(=O)N[C@H](C(=O)N2CCC[C@H]2C(=O)N(c2ccccc2)c2ccc(I)cc2)C(C)(C)C)cc1			inhibition [3]: > 50%; inhibition [5]: Dose-dependent effect
inactive	inactive	Active	C/C(=C\C(=O)N[C@H](C(=O)N1CCC[C@H]1C(=O)N(C)C1CCCCC1)C(C)(C)C)c1ccc(C(F)(F)P(=O)(OCOC(=O)C(C)(C)C)OCOC(=O)C(C)(C)C)cc1		Active	inhibition [7]: Active; Activity [9]: Non-toxic
inactive	inactive	Active	CC(C)(C)C(=O)OCOP(=O)(OCOC(=O)C(C)(C)C)C(F)(F)c1ccc(/C=C/C(=O)N[C@H](C(=O)N2CCC[C@H]2C(=O)N(c2ccccc2)c2ccccc2)C(C)(C)C)cc1		Active	Activity [10]: Non-toxic; inhibition [11]: Active; inhibition [12]: Active
inactive	inactive	Active	CN(C(=O)[C@@H]1CCCN1C(=O)[C@@H](NC(=O)/C=C/c1ccc(C(F)(F)P(=O)(OCOC(=O)C(C)(C)C)OCOC(=O)C(C)(C)C)cc1)C(C)(C)C)c1ccccc1		Active	inhibition [13]: Active; Activity [9]: Non-toxic; inhibition [14]: Active; Activity [10]: Non-toxic; inhibition [11]: Active
